Experimental data from ChEMBL document CHEMBL2417498, “Design and synthesis of 6,7-methylenedioxy-4-substituted phenylquinolin-2(1H)-one derivatives as novel anticancer agents that induce apoptosis with cell cycle arrest at G2/M phase” (Bioorg Med Chem, 2013).
Active and inactive are the calls of the source. The rule behind the calls is not given here.

Key:
HL-60 [1] = assay: Decrease in cyclin B1 expression in human HL60 cells at 0.25 to 1 uM after 24 hrs by Western blot analysis; assay type: functional, cell-based
Outline: (§1)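 HL-60 cells treated 24 h at the indicated concentrations, harvested, lysed (30 min on ice, 12,000 g spin), protein by Bradford; samples run on 10% SDS-PAGE, transferred to nitrocellulose, immunodetected by chemiluminescence.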

[2] = Cytotoxicity against human 2774 cells after 48 hrs by MTT assay; assay type: functional, cell-based
[3] = Cell cycle arrest in human H460 cells assessed as accumulation at G2/M phase at 1 uM after 24 hrs by propidium iodide staining-based FACS analysis (reference value: 10.73%); assay type: functional; conditions: NCI-H460
Outline: (§2)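 H460 cells treated 24 h with 1.0, 2.5 or 5.0 µM; washed in PBS, fixed overnight in 70% ice-cold ethanol at −20 °C, stained 30 min in the dark with 0.1% Triton X-100, 0.2 mg/mL RNase and 20 µg/mL propidium iodide; DNA content by flow cytometry, phase distribution from histogram modelling.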

[4] = Cell cycle arrest in human H460 cells assessed as accumulation at S phase at 1 uM after 24 hrs by propidium iodide staining-based FACS analysis (reference value: 43.08%); assay type: functional; conditions: NCI-H460; outline: as §2
[5] = Cell cycle arrest in human H460 cells assessed as accumulation at G0/G1 phase at 1 uM after 24 hrs by propidium iodide staining-based FACS analysis (reference value: 46.19%); assay type: functional; conditions: NCI-H460; outline: as §2
HL-60 [6] = assay: Cell cycle arrest in human HL60 cells assessed as accumulation at G2/M phase at 0.5 uM after 24 hrs by propidium iodide staining-based FACS analysis (reference value: 10.51%); assay type: functional
[7] = Cell cycle arrest in human H460 cells assessed as accumulation at sub G1 phase at 5 uM after 24 hrs by propidium iodide staining-based FACS analysis (reference value: 3.07%); assay type: functional; conditions: NCI-H460; outline: as §2
HL-60 [8] = assay: Increase in cyclin B1 expression in human HL60 cells at 0.25 to 1 uM after 24 hrs by Western blot analysis; assay type: functional, cell-based; outline: as §1
HL-60 [9] = assay: Cell cycle arrest in human HL60 cells assessed as accumulation at G0/G1 phase at 0.5 uM after 24 hrs by propidium iodide staining-based FACS analysis (reference value: 39.80%); assay type: functional
[10] = Cell cycle arrest in human H460 cells assessed as accumulation at G0/G1 phase at 2.5 uM after 24 hrs by propidium iodide staining-based FACS analysis (reference value: 46.19%); assay type: functional; conditions: NCI-H460; outline: as §2
[11] = Cell cycle arrest in human H460 cells assessed as accumulation at S phase at 2.5 uM after 24 hrs by propidium iodide staining-based FACS analysis (reference value: 43.08%); assay type: functional; conditions: NCI-H460; outline: as §2
NCI-H460 [12] = assay: Induction of apoptosis in human H460 cells assessed as appearance of apoptotic bodies at 1 to 5 uM after 24 hrs by Hoechst 33258 staining-based microscopy; assay type: functional, cell-based
Outline: (§3)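 H460 plated at 5×10⁴ cells/well and incubated 24 h with 1.0, 2.5 or 5.0 µM; stained with 5 µg/mL Hoechst 33258 for 10 min, washed twice in PBS, fixed in 4% paraformaldehyde 10 min at 25 °C; nuclei scored for chromatin condensation, fragmentation and apoptotic bodies by fluorescence microscopy; 0.1% DMSO control.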

NCI-H460 [13] = assay: Induction of apoptosis in human H460 cells assessed as chromatin condensation at 1 to 5 uM after 24 hrs by Hoechst 33258 staining-based microscopy; assay type: functional, cell-based; outline: as §3
HL-60 [14] = assay: Cytotoxicity against human HL60 cells after 48 hrs by MTT assay; assay type: functional, cell-based; conditions: HL-60, 48 h
Outline: (§4)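 Log-phase tumour cells grown in RPMI-1640 with 10% FBS, penicillin/streptomycin and 1% L-glutamine at 37 °C, 5% CO2. Cells treated with vehicle or a range of concentrations for 48 h. Growth measured by MTT reduction, absorbance at 570 nm. IC50 is the concentration giving 50% proliferation inhibition, from 3 independent experiments.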

COLO 205 = assay: Cytotoxicity against human COLO205 cells after 48 hrs by MTT assay; assay type: functional, cell-based; conditions: COLO 205, 48 h; outline: as §4
NCI-H460 [15] = assay: Induction of apoptosis in human H460 cells assessed as appearance of nuclear fragmentation at 1 to 5 uM after 24 hrs by Hoechst 33258 staining-based microscopy; assay type: functional, cell-based; outline: as §3
[16] = Cell cycle arrest in human H460 cells assessed as accumulation at sub G1 phase at 2.5 uM after 24 hrs by propidium iodide staining-based FACS analysis (reference value: 3.07%); assay type: functional; conditions: NCI-H460; outline: as §2
HL-60 [17] = assay: Cell cycle arrest in human HL60 cells assessed as accumulation at G0/G1 phase at 1 uM after 24 hrs by propidium iodide staining-based FACS analysis (reference value: 39.80%); assay type: functional
NCI-H460 [18] = assay: Induction of apoptosis in human H460 cells assessed as caspase3 cleavage at 1 to 5 uM by Western blot analysis; assay type: functional, cell-based
Outline: (§5)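 H460 cells exposed 24 h at the indicated concentrations; lysates cleared at 12,000 g, protein quantified by Bradford, resolved on 10% SDS-polyacrylamide gels, blotted to nitrocellulose and detected by chemiluminescence.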

NCI-H460 [19] = assay: Increase in CDK1 expression in human H460 cells after 24 hrs by Western blot analysis; assay type: functional, cell-based; outline: as §5
HL-60 [20] = assay: Cell cycle arrest in human HL60 cells assessed as accumulation at sub G1 phase at 1.0 uM after 24 hrs by propidium iodide staining-based FACS analysis (reference value: 0.35%); assay type: functional
HL-60 [21] = assay: Cell cycle arrest in human HL60 cells assessed as accumulation at G2/M phase at 0.25 uM after 24 hrs by propidium iodide staining-based FACS analysis (reference value: 10.51%); assay type: functional
MCF7 = assay: Cytotoxicity against human MCF7 cells after 48 hrs by MTT assay; assay type: functional, cell-based; conditions: MCF7, 48 h; outline: as §4
HL-60 [22] = assay: Cell cycle arrest in human HL60 cells assessed as accumulation at sub G1 phase at 0.25 uM after 24 hrs by propidium iodide staining-based FACS analysis (reference value: 0.35%); assay type: functional
HL-60 [23] = assay: Induction of apoptosis in human HL60 cells assessed as chromatin condensation at 0.25 to 1 uM after 24 hrs by Hoechst 33258 staining-based microscopy; assay type: functional, cell-based
Outline: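 HL-60 seeded at 1×10⁵ cells/well, treated 24 h with 0.25, 0.5 or 1.0 µM; nuclei stained 10 min with 5 µg/mL Hoechst 33258, PBS-washed twice, fixed 10 min in 4% PFA at 25 °C; apoptotic morphology imaged by fluorescence microscopy against 0.1% DMSO-treated cells.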

[24] = Cell cycle arrest in human H460 cells assessed as accumulation at G2/M phase at 5 uM after 24 hrs by propidium iodide staining-based FACS analysis (reference value: 10.73%); assay type: functional; conditions: NCI-H460; outline: as §2
HL-60 [25] = assay: Cell cycle arrest in human HL60 cells assessed as accumulation at G0/G1 phase at 0.25 uM after 24 hrs by propidium iodide staining-based FACS analysis (reference value: 39.80%); assay type: functional
HL-60 [26] = assay: Induction of apoptosis in human HL60 cells assessed as caspase3 cleavage at 0.25 to 1 uM by Western blot analysis; assay type: functional, cell-based; outline: as §1
A498 = assay: Cytotoxicity against human A498 cells after 48 hrs by MTT assay; assay type: functional, cell-based; conditions: A498, 48 h; outline: as §4
HL-60 [27] = assay: Cell cycle arrest in human HL60 cells assessed as accumulation at S phase at 0.5 uM after 24 hrs by propidium iodide staining-based FACS analysis (reference value: 49.69%); assay type: functional

Compound: COc1ccc(-c2cc(=O)[nH]c3cc4c(cc23)OCO4)c(OC)c1
- Activity (HL-60 [1]): Active
- IC50 [2]: 0.4 µM
- Activity [3]: 54.4%
- Activity [4]: 44.1%
- Activity [5]: 1.57%
- Activity (HL-60 [6]): 25.02%
- Activity [7]: 11.2%
- Activity (HL-60 [8]): Active
- Activity (HL-60 [9]): 44.82%
- Activity [10]: 9.6%
- Activity [11]: 18.8%
- Activity (NCI-H460 [12]): Active
- Activity (NCI-H460 [13]): Active
- IC50 (HL-60 [14]): 0.4 µM
- IC50 (COLO 205): 7.4 µM
- Activity (NCI-H460 [15]): Active
- Activity [16]: 11.7%
- Activity (HL-60 [17]): 12.46%
- Activity (NCI-H460 [18]): Active
- Activity (NCI-H460 [19]): Dose-dependent effect
- Activity (HL-60 [20]): 19.65%
- Activity (HL-60 [21]): 11.87%
- IC50 (MCF7): 6 µM
- Activity (HL-60 [22]): 13.88%
- Activity (HL-60 [23]): Active
- Activity [24]: 68.2%
- Activity (HL-60 [25]): 41.36%
- Activity (HL-60 [26]): Active
- IC50 (A498): 48 µM
- Activity (HL-60 [27]): 30.16%
